Results reported in ChEMBL document CHEMBL1124568, “2,4-Diamino-5-benzylpyrimidines as antibacterial agents. 13. Some alkenyl derivatives with high in vitro activity against anaerobic organisms” (J Med Chem, 1989).
Values after ≈ are worked out from the molar mass of the structure shown.

What was measured:
[1] = tested on: Clostridium perfringens; assay: Ratio of antibacterial (Clostridium perfringens) activities compared to that of trimethoprim and metronidazole; format: functional
[2] = tested on: Pasteurella multocida; assay: Antibacterial (Pasteurella multocides ATCC 6587) activity compared to trimethoprim.; format: functional
Procedure, shortened: (§1)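 Each MIC is divided by the MIC of trimethoprim run alongside. Serial dilutions were normally 0.1, 0.3, 1, 3, 10, etc., and occasionally 1, 5 and 10. For E. coli the value is the average over six strains.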

[3] = tested on: Clostridioides difficile; assay: Ratio of antibacterial (Clostridium difficile) activities compared to that of trimethoprim and metronidazole; format: functional
[4] = tested on: Escherichia coli; assay: Antibacterial (Escherichia coli) activity compared to trimethoprim.; format: functional; procedure, shortened: as §1
[5] = biological target: T1, Dihydrofolate reductase (Rattus norvegicus, UniProt Q920D2); assay: In vitro inhibition of rat liver dihydrofolate reductase.; conditions: read-out: I50
T1 sequence (Q920D2 whole entry): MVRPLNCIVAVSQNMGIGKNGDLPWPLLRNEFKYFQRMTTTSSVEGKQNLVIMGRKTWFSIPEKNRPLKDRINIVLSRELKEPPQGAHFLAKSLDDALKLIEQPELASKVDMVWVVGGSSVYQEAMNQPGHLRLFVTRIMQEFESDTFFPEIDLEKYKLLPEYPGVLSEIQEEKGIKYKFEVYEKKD

[6] = tested on: Staphylococcus aureus; assay: Antibacterial (Staphylococcus aureus CN491) activity compared to trimethoprim.; format: functional; procedure, shortened: as §1
[7] = tested on: Klebsiella pneumoniae; assay: Antibacterial (Klebsiella pneumoniae CN3632) activity compared to trimethoprim.; format: functional; procedure, shortened: as §1
[8] = tested on: Serratia marcescens; assay: Antibacterial (Serratia marcescens CN2398) activity compared to trimethoprim.; format: functional; procedure, shortened: as §1
[9] = tested on: Shigella flexneri; assay: Antibacterial (Shigella flexneri CN6007) activity compared to trimethoprim.; format: functional; procedure, shortened: as §1
[10] = tested on: Proteus vulgaris; assay: Antibacterial (Proteus vulgaris CN329) activity compared to trimethoprim.; format: functional; procedure, shortened: as §1
[11] = Antibacterial (Salmonella typhi CN512) activity compared to trimethoprim.; format: functional, salmonella typhosa
[12] = tested on: Klebsiella aerogenes; assay: Antibacterial (Enterobacter aerogenes 2201/86) activity compared to trimethoprim.; format: functional; procedure, shortened: as §1
[13] = tested on: Mycolicibacterium smegmatis; assay: Antibacterial (Mycobacterium smegmatis S3254) activity compared to trimethoprim.; format: functional; procedure, shortened: as §1
[14] = tested on: Fusobacterium nucleatum; assay: Ratio of antibacterial (Fusobacterium nucleatum) activities compared to that of trimethoprim and metronidazole; format: functional
[15] = tested on: Streptococcus pyogenes; assay: Antibacterial ([…] CN10) activity compared to trimethoprim.; format: functional; procedure, shortened: as §1
[16] = tested on: Bacteroides thetaiotaomicron; assay: Ratio of antibacterial (Bacteroides thetaiotaomicron) activities compared to that of trimethoprim and metronidazole; format: functional
[17] = tested on: Phocaeicola vulgatus; assay: Ratio of antibacterial (Bacteroides vulgatus) activities compared to that of trimethoprim and metronidazole; format: functional
[18] = Half-life in dogs Plasma; format: ADME, organism-based, Canis lupus familiaris; conditions: dog
Procedure, shortened: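 Two fasted (18 h) male beagles received 5 mg/kg […] (free base), co-dosed with 5 mg/kg trimethoprim in propylene glycol. Jugular plasma was sampled from 0.17 to 24 h. Drug was extracted, separated by TLC and read by fluorescence densitometry. t1/2 came from least-squares linear regression of the postabsorption segment of the plasma curve.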

[19] = tested on: Shigella dysenteriae; assay: Ratio of antibacterial (Shigella dysentariae CN513) activities of compound and trimethoprim; format: functional
[20] = tested on: Salmonella; assay: Ratio of antibacterial (Salmonella typhi CN512) activities of compound and trimethoprim; format: functional, salmonella typhosa
[21] = tested on: Klebsiella aerogenes; assay: Ratio of antibacterial (Enterobacter aerogenes, 2201/86) activities of compound and trimethoprim; format: functional; procedure, shortened: as §1
[22] = tested on: Staphylococcus aureus; assay: Ratio of antibacterial (Staphylococcus aureus CN491) activities of compound and trimethoprim; format: functional; procedure, shortened: as §1
[23] = tested on: Escherichia coli; assay: Ratio of antibacterial (Escherichia coli CN314) activities of compound and trimethoprim; format: functional
[24] = tested on: Streptococcus pyogenes; assay: Ratio of antibacterial (Streptococcus pyogenes CN10) activities of compound and trimethoprim
[25] = biological target: T2, Dihydrofolate reductase (Escherichia coli, UniProt P0ABQ4); assay: In vitro inhibition of dihydrofolate reductase of Escherichia coli; conditions: read-out: I50
T2 sequence (P0ABQ4 whole entry): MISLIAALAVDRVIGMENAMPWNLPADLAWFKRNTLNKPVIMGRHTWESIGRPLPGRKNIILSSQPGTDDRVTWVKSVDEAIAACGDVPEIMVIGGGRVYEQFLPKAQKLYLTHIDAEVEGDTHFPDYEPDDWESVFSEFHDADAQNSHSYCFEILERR
Procedure, shortened: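 The E. coli DHFR assay contained 1 nM enzyme, with the lower limit for I50 arbitrarily set at 2 nM. I50 was estimated from plots of % inhibition of steady-state velocity vs log inhibitor concentration.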

[26] = tested on: Klebsiella pneumoniae; assay: Ratio of antibacterial (Klebsiella pneumoniae CN3632) activities of compound and trimethoprim; format: functional; procedure, shortened: as §1
[27] = tested on: Proteus vulgaris; assay: Ratio of antibacterial (Proteus vulgaris CN329) activities of compound and trimethoprim; format: functional; procedure, shortened: as §1

| SMILES | MIC [1] [µg/mL] | MIC [2] [µg/mL] | MIC [3] [µg/mL] | MIC [4] [µg/mL] | IC50 [5] [µM] | MIC [6] [µg/mL] | MIC [7] [µg/mL] | MIC [8] [µg/mL] | MIC [9] [µg/mL] | MIC [10] [µg/mL] | MIC [11] [µg/mL] | MIC [12] [µg/mL] | MIC [13] [µg/mL] | MIC [14] [µg/mL] | MIC [15] [µg/mL] | MIC [16] [µg/mL] | MIC [17] [µg/mL] | half-life [18] [min] | further results |
| --- | --- | --- | --- | --- | --- | --- | --- | --- | --- | --- | --- | --- | --- | --- | --- | --- | --- | --- | --- |
| C=CCOc1ccc(Cc2cnc(N)nc2N)cc1OC | > 25 | 10 (≈ 34.9 µM) | > 25 | 7.6 (≈ 26.5 µM) | 49 | 10 (≈ 34.9 µM) | 10 (≈ 34.9 µM) | 10 (≈ 34.9 µM) | 10 (≈ 34.9 µM) | 3 (≈ 10.5 µM) | 10 (≈ 34.9 µM) | 10 (≈ 34.9 µM) | 3 (≈ 10.5 µM) | 0.8 | 3 (≈ 10.5 µM) |  |  |  |  |
| C/C=C/c1cc(Cc2cnc(N)nc2N)cc(CCC)c1OC | 12.5 | 20 (≈ 64 µM) | 12.5 | 26 (≈ 83.2 µM) | 24 | 1 (≈ 3.2 µM) | 100 (≈ 320 µM) | > 5 | 100 (≈ 320 µM) | > 100 | 20 (≈ 64 µM) | 100 (≈ 320 µM) | 2 (≈ 6.4 µM) | 0.8 | 0.1 (≈ 0.32 µM) | 0.4 | 0.4 |  |  |
| C=CCc1cc(Cc2cnc(N)nc2N)cc(OC)c1O | > 25 | 1 (≈ 3.49 µM) | > 25 | 1 (≈ 3.49 µM) | 14.7 | 0.3 (≈ 1.05 µM) | 0.3 (≈ 1.05 µM) | 3 (≈ 10.5 µM) | 1 (≈ 3.49 µM) | 3 (≈ 10.5 µM) | 3 (≈ 10.5 µM) | 1 (≈ 3.49 µM) | 3 (≈ 10.5 µM) | 0.2 | 1 (≈ 3.49 µM) | 1.6 | 1.6 | 42 |  |
| C=CCOc1ccc(Cc2cnc(N)nc2N)cc1CC=C | > 25 | 500 (≈ 1690 µM) | > 25 | 72 (≈ 243 µM) | 11 | 10 (≈ 33.7 µM) | > 100 | > 10 | 500 (≈ 1690 µM) | > 50 | 1000 (≈ 3370 µM) | > 100 | > 100 | 0.8 | 2 (≈ 6.75 µM) |  |  |  |  |
| C=CCc1cc(Cc2cnc(N)nc2N)cc(CC=C)c1O | > 25 | 100 (≈ 337 µM) | > 25 | 21 (≈ 70.9 µM) | 9.6 | 1 (≈ 3.37 µM) | 20 (≈ 67.5 µM) | > 10 | 50 (≈ 169 µM) | 50 (≈ 169 µM) | 10 (≈ 33.7 µM) | 20 (≈ 67.5 µM) | 5 (≈ 16.9 µM) | 0.8 | 1 (≈ 3.37 µM) | 0.4 | 0.8 |  |  |
| Cc1cc(Cc2cnc(N)nc2N)cc2c1OC(C)(C)C2 |  |  |  |  | 37 |  |  |  |  |  |  |  |  |  |  |  |  |  | MIC [19]: 10 µg/mL; MIC [20]: 10 µg/mL; MIC [21]: 30 µg/mL; MIC [22]: 3 µg/mL; MIC [23]: 10 µg/mL; MIC [24]: 3 µg/mL; IC50 [25]: 0.055 µM; MIC [26]: 10 µg/mL; MIC [27]: 10 µg/mL |
| CCOc1cc(Cc2cnc(N)nc2N)cc(OC)c1OC |  | 1 (≈ 3.29 µM) |  | 2.6 (≈ 8.54 µM) | 140 | 0.3 (≈ 0.986 µM) | 1 (≈ 3.29 µM) | 3 (≈ 9.86 µM) | 1 (≈ 3.29 µM) | 1 (≈ 3.29 µM) | 1 (≈ 3.29 µM) | 1 (≈ 3.29 µM) | 1 (≈ 3.29 µM) |  | 0.3 (≈ 0.986 µM) |  |  | 188 |  |
| COc1cc(Cc2cnc(N)nc2N)cc(CC(C)O)c1O (stereo not given) |  | 3 (≈ 9.86 µM) |  | 4 (≈ 13.1 µM) | 36 | 3 (≈ 9.86 µM) | 10 (≈ 32.9 µM) | > 10 | 3 (≈ 9.86 µM) | 30 (≈ 98.6 µM) | 10 (≈ 32.9 µM) | 3 (≈ 9.86 µM) | 3 (≈ 9.86 µM) |  | 3 (≈ 9.86 µM) |  |  |  |  |
| C=CCc1cc(Cc2cnc(N)nc2N)cc(OC)c1OC | > 25 | 10 (≈ 33.3 µM) | > 25 | 6 (≈ 20 µM) | 50 | 0.1 (≈ 0.333 µM) | 10 (≈ 33.3 µM) | 3 (≈ 9.99 µM) | 10 (≈ 33.3 µM) | 10 (≈ 33.3 µM) | 3 (≈ 9.99 µM) | 10 (≈ 33.3 µM) | 3 (≈ 9.99 µM) | 0.4 | 0.3 (≈ 0.999 µM) | 1.6 | 1.6 | 50.4 |  |
